Laboratory results reported in ChEMBL document CHEMBL4196137, “Abyssomicin Monomers and Dimers from the Marine-Derived Streptomyces koyangensis SCSIO 5802” (J Nat Prod, 2018).
In brackets after ≈: the same amount, converted by molar mass.

Tests used:
Herpesviridae sp. = assay: Antiviral activity against Herpes simplex virus assessed as inhibition of viral replication at 10 uM relative to control; assay type: functional
Staphylococcus aureus [1] = assay: Antimicrobial activity against methicillin-resistant Staphylococcus aureus isolate 699 by two-fold serial dilution method; assay type: functional
Method in brief: (§1)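 MIC by 2-fold serial broth dilution in Mueller-Hinton broth, following CLSI standard methods; panel run alongside S. aureus ATCC 29213 and E. faecalis ATCC 29212.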

Staphylococcus aureus [2] = assay: Antimicrobial activity against Staphylococcus aureus ATCC 29213 by two-fold serial dilution method; assay type: functional
Method in brief: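 MIC measured by 2-fold serial broth dilution in Mueller-Hinton broth, following CLSI standard methods.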

Enterococcus faecalis = assay: Antimicrobial activity against Enterococcus faecalis ATCC 29212 by two-fold serial dilution method; assay type: functional; method in brief: as §1
Staphylococcus aureus [3] = assay: Antimicrobial activity against methicillin-resistant Staphylococcus aureus isolate 1862 by two-fold serial dilution method; assay type: functional; method in brief: as §1
[4] = tested on: Vesicular stomatitis virus; assay: Antiviral activity against Vesicular stomatitis virus infected in African green monkey Vero cells after 16 hrs by fluorescence microscopy; assay type: functional, organism-based
Staphylococcus aureus [5] = assay: Antimicrobial activity against methicillin-resistant Staphylococcus aureus isolate shhs-A1 by two-fold serial dilution method; assay type: functional; method in brief: as §1

SMILES	inhibition at 10 µM (Herpesviridae sp.) [%]	MIC (Staphylococcus aureus [1]) [µg/mL]	MIC (Staphylococcus aureus [2]) [µg/mL]	MIC (Enterococcus faecalis) [µg/mL]	MIC (Staphylococcus aureus [3]) [µg/mL]	IC50 [4] [µM]	MIC (Staphylococcus aureus [5]) [µg/mL]
C[C@H]1CC/C(O)=C2/C(=O)O[C@@]34C=C[C@]5(C1=O)[C@H](O)[C@@](C)(O[C@]235)[C@@H](C)C4	31	–	–	–	–	–	–
C[C@H]1CC/C(O)=C2/C(=O)O[C@]34C[C@H](C)[C@]5(C)O[C@]23[C@H](C1=O)[C@@H](S[C@H]1[C@H]2[C@H](O)[C@@]3(C)O[C@@]67/C(=C(/O)CC[C@H](C)C(=O)[C@H]16)C(=O)O[C@@]27C[C@@H]3C)[C@H]4[C@@H]5O	–	16 (≈ 22 µM)	32 (≈ 44 µM)	32 (≈ 44 µM)	16 (≈ 22 µM)	24	16 (≈ 22 µM)
C[C@H]1CCC(=O)C2=C3O[C@@]4(C)[C@@H](C)C[C@]3(OC2=O)[C@@H]([C@H](S[C@H]2[C@H]3[C@H](O)[C@@]5(C)O[C@@]67/C(=C(/O)CC[C@H](C)C(=O)[C@H]26)C(=O)O[C@@]37C[C@@H]5C)CC1=O)[C@@H]4O	–	16 (≈ 22 µM)	32 (≈ 44 µM)	32 (≈ 44 µM)	16 (≈ 22 µM)	19	16 (≈ 22 µM)
CC1(C)S[C@@H]2[C@H](NC(=O)[C@H](N)c3ccccc3)C(=O)N2[C@H]1C(=O)O [AMPICILLIN]	–	4 (≈ 11.4 µM)	0.25 (≈ 0.715 µM)	16 (≈ 45.8 µM)	0.125 (≈ 0.358 µM)	–	64 (≈ 183 µM)
CN[C@H](CC(C)C)C(=O)N[C@H]1C(=O)N[C@@H](CC(N)=O)C(=O)N[C@H]2C(=O)N[C@H]3C(=O)N[C@H](C(=O)N[C@H](C(=O)O)c4cc(O)cc(O)c4-c4cc3ccc4O)[C@H](O)c3ccc(c(Cl)c3)Oc3cc2cc(c3O[C@@H]2O[C@H](CO)[C@@H](O)[C@H](O)[C@H]2O[C@H]2C[C@](C)(N)[C@H](O)[C@H](C)O2)Oc2ccc(cc2Cl)[C@H]1O [VANCOMYCIN]	–	0.125 (≈ 0.0863 µM)	0.25 (≈ 0.173 µM)	0.25 (≈ 0.173 µM)	0.125 (≈ 0.0863 µM)	–	–
